One series deals with Acinetobacter baumannii. In words: Antibioflim activity in Acinetobacter baumannii ATCC 19606 after 24 hrs by general static inhibition assay. The series is classed as functional, ATCC 19606 = CIP 70.34 = JCM 6841. Summed up: (§1)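 Static biofilm inhibition: overnight wild-type culture subcultured to OD600 0.01 in LBNS (PA14) or LB (A. baumannii) containing compound (DMSO stocks), in PVC 96-well plates; covered, sealed, stationary 37 °C for 24 h. Wells washed with water, stained with 0.1% crystal violet for 30 min at ambient temperature, washed, and stain solubilized in 95% ethanol. Read-out is OD540.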

Series [1] has as its system Pseudomonas aeruginosa. Put plainly: Antibioflim activity in Pseudomonas aeruginosa PA14 after 24 hrs by general static inhibition assay. The series is classed as functional, organism-based. The settings on record: for pIC50: Pseudomonas aeruginosa, PA14, 24 h, read-out: IC50. An outline of the steps:
as §1

Series [2] has as its system Pseudomonas aeruginosa. In words: Antibioflim activity in Pseudomonas aeruginosa PA14 at 100 uM after 24 hrs by general static inhibition assay. The settings on record: PA14, 24 h. It counts as functional. Summed up: as §1
Series [3] concerns Pseudomonas aeruginosa. In words: Antibioflim activity in Pseudomonas aeruginosa PA14 after 24 hrs by general static dispersion assay. It counts as functional. Summed up:
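Static dispersion: wild-type PA14 subcultured to OD600 0.05 in LBNS in PVC 96-well plates, sealed, biofilm formed stationary at room temperature for 24 h. Medium replaced with fresh medium plus compound, then stationary 37 °C for 24 h. Crystal violet 0.1% for 30 min, ethanol-solubilized, read at OD540. Percent dispersion is treated versus untreated established biofilm.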

Series [4] concerns Pseudomonas aeruginosa. In words: Inhibition of biofilm formation against Pseudomonas aeruginosa PA14 after 24 hrs. Conditions: PA14, 24 h.
The next series deals with Caenorhabditis elegans. In words: Toxicity in Caenorhabditis elegans L4 stage larva assessed as toxicity threshold after 6 to 7 days. It counts as organism-based. The settings on record: in vivo. Summed up: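 Synchronized C. elegans N2 L1s (bleach egg prep, M9 starvation) grown on NGM/OP50 at 20 °C to L4. Two L4s per well in S medium with 5% HB101, compound 100 µM–1 mM, final DMSO 0.8–1.0%, in triplicate. Plates shaken at 22.5 °C for 6–7 days. Wells scored on day 4 and day 6/7 for clearing and population size. Threshold narrowed in 100 µM steps.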

The test system of series [5] is Pseudomonas aeruginosa. Put plainly: Antibioflim activity in Pseudomonas aeruginosa PAO1. It counts as functional, organism-based.

pIC50: −log10 of the molar value. Calls of active or inactive are those of the source.

The source of these data is ChEMBL document CHEMBL1158493, “Amide isosteres of oroidin: assessment of antibiofilm activity and C. elegans toxicity” (J Med Chem, 2009).

With `Cl.Nc1nc(CCCNC(=O)Nc2ccccc2)c[nH]1`, the “inhibition (INH)” value in the series on Acinetobacter baumannii worked out at 29%. Also, the IC50 result with Pseudomonas aeruginosa [1] is given as “Not Active”. This compound also displayed an inhibition at 100 µM in the series with Pseudomonas aeruginosa [2] of 35%. In addition, the outcome in the series with Pseudomonas aeruginosa [3] was inactive.

For the compound `CC(=O)c1cccc(NC(=O)NCCCc2c[nH]c(N)n2)c1.Cl`, in the series with Acinetobacter baumannii, the “inhibition (INH)” value amounted to 11%. The IC50 result with Pseudomonas aeruginosa [1] is “Not Active”. In the series on Pseudomonas aeruginosa [2], this compound displayed an inhibition at 100 µM of 69%. Also, the result in the series on Pseudomonas aeruginosa [3] was inactive.

`Cl.Nc1nc(CCCNS(=O)(=O)c2ccc(C(F)(F)F)cc2)c[nH]1`: the “inhibition (INH)” value in the series on Acinetobacter baumannii was 23%. For the same compound, the pIC50 in the series on Pseudomonas aeruginosa [1] is 4.60. This compound gave an inhibition at 100 µM with Pseudomonas aeruginosa [2] of 92%. Further, the outcome in the series on Pseudomonas aeruginosa [3] was inactive.

Take `Cl.Nc1nc(CCCNC(=O)Nc2ccc(F)c(Cl)c2)c[nH]1`: the “inhibition (INH)” value in the series on Acinetobacter baumannii amounted to 18%. Besides, the pIC50 in the series with Pseudomonas aeruginosa [1] and in the series on Pseudomonas aeruginosa [4] was 4.59 in each case. Further, testing at 100 µM with Pseudomonas aeruginosa [2] gave an inhibition of 90%. In the series with Pseudomonas aeruginosa [3], this compound registered an Activity of 55%.

Take `Cc1cc(C)cc(S(=O)(=O)NCCCc2c[nH]c(N)n2)c1.Cl`: in the series with Acinetobacter baumannii, the “inhibition (INH)” value was 17%. In the series with Pseudomonas aeruginosa [1], the negative logarithm of the IC50 (pIC50) was 4.34. Moreover, in the series on Pseudomonas aeruginosa [2], the inhibition at 100 µM is 87%. Moreover, the outcome in the series with Pseudomonas aeruginosa [3] was inactive.

Regarding `Cn1c(C(=O)NCCCc2c[nH]c(N)n2)cc(Br)c1Br` [DIHYDROSVENTRIN], the Activity with Caenorhabditis elegans amounted to 0.48 mM.

As for `Cl.Nc1nc(CCCNC(=S)NC2CCCCC2)c[nH]1`, the “inhibition (INH)” value in the series on Acinetobacter baumannii is reported as 14%. The pIC50 with Pseudomonas aeruginosa [1] and in the series on Pseudomonas aeruginosa [4] was 4.65 each time. Further, testing at 100 µM in the series on Pseudomonas aeruginosa [2] gave an inhibition of 89%. Moreover, in the series with Pseudomonas aeruginosa [3], the Activity was found to be 25%.

As to `CCCCCCCCCCCc1c[nH]c(N)n1`, the Activity in the series with Caenorhabditis elegans is > 1 mM.

As for `CCCCCCC(CCCCCC)NC(=O)CCCc1c[nH]c(N)n1`, the Activity in the series on Caenorhabditis elegans turned out to be 0.95 mM.

For the compound `Cl.Nc1nc(CCCNC(=O)NC2CCCCCC2)c[nH]1`, in the series with Acinetobacter baumannii, the “inhibition (INH)” value is listed as <5%. For the same compound, in the series with Pseudomonas aeruginosa [1], the IC50 entry is reported as “Not Active”. For the same compound, in the series with Pseudomonas aeruginosa [2], the inhibition at 100 µM is 70%. The outcome with Pseudomonas aeruginosa [3] was inactive.

With `Cl.Nc1nc(CCCNS(=O)(=O)c2ccc(Br)cc2)c[nH]1`, the “inhibition (INH)” value in the series on Acinetobacter baumannii is recorded as 25%. In addition, the pIC50 with Pseudomonas aeruginosa [1] was 4.71. In addition, testing at 100 µM with Pseudomonas aeruginosa [2] gave an inhibition of 85%. In addition, the result with Pseudomonas aeruginosa [3] was inactive.

Take `CCOc1ccc(NC(=O)NCCCc2c[nH]c(N)n2)cc1.Cl`: in the series with Acinetobacter baumannii, the “inhibition (INH)” value turned out to be 11%. For the same compound, in the series with Pseudomonas aeruginosa [1], the pIC50 is 4.30. Besides, at 100 µM the inhibition in the series with Pseudomonas aeruginosa [2] was 81%. Moreover, the result with Pseudomonas aeruginosa [3] was inactive.

As to `CCCCCCS(=O)(=O)NCCCc1c[nH]c(N)n1.Cl`, the “inhibition (INH)” value in the series with Acinetobacter baumannii is listed as 24%. The pIC50 in the series with Pseudomonas aeruginosa [1] and with Pseudomonas aeruginosa [4] was 4.99 in each case. This compound yielded an inhibition at 100 µM in the series with Pseudomonas aeruginosa [2] of 80%. For the same compound, the Activity in the series with Pseudomonas aeruginosa [3] was 42%; in the series with Caenorhabditis elegans, > 1 mM.

Regarding `Cc1ccc(S(=O)(=O)NCCCc2c[nH]c(N)n2)cc1.Cl`, the “inhibition (INH)” value in the series with Acinetobacter baumannii is on record as 8%. Moreover, the IC50 result with Pseudomonas aeruginosa [1] is on record as “Not Active”. 100 µM produced 45% inhibition in the series on Pseudomonas aeruginosa [2]. Further, the outcome in the series on Pseudomonas aeruginosa [3] was inactive.

`Cl.Nc1nc(CCCNS(=O)(=O)c2ccc3ccccc3c2)c[nH]1`: the “inhibition (INH)” value with Acinetobacter baumannii was found to be 26%. The pIC50 in the series on Pseudomonas aeruginosa [1] is 4.81. Further, the inhibition at 100 µM in the series with Pseudomonas aeruginosa [2] turned out to be 93%. For the same compound, in the series with Pseudomonas aeruginosa [3], the outcome was inactive.

Take `Nc1ncc(/C=C/CNC(=O)c2cc(Br)c(Br)[nH]2)[nH]1` [OROIDIN]: the pIC50 in the series on Pseudomonas aeruginosa [5] was 3.72; in the series on Pseudomonas aeruginosa [1], 3.80. In the series with Caenorhabditis elegans, the Activity was determined as 0.65 mM.

For the compound `CCCCCCNC(=O)CCCc1c[nH]c(N)n1`, the Activity with Caenorhabditis elegans was > 1 mM.

As to `CCCCCCNC(=O)NCCCc1c[nH]c(N)n1.Cl`, the “inhibition (INH)” value in the series on Acinetobacter baumannii is on record as 28%. Further, the pIC50 with Pseudomonas aeruginosa [1] is 4.45. Besides, the inhibition at 100 µM in the series on Pseudomonas aeruginosa [2] worked out at 94%. Further, the outcome in the series on Pseudomonas aeruginosa [3] was inactive.

In the case of `Cc1ccc(F)cc1NC(=O)NCCCc1c[nH]c(N)n1.Cl`, the “inhibition (INH)” value in the series on Acinetobacter baumannii turned out to be 12%. Also, in the series with Pseudomonas aeruginosa [1], the pIC50 is 4.33. In the series with Pseudomonas aeruginosa [2], this compound registered an inhibition at 100 µM of 81%. Further, in the series on Pseudomonas aeruginosa [3], the outcome was inactive.

On to `Cl.Nc1nc(CCCNC(=S)Nc2ccccc2)c[nH]1`, for which the “inhibition (INH)” value in the series with Acinetobacter baumannii came to 8%. In addition, the pIC50 with Pseudomonas aeruginosa [1] is 4.57. The compound further registered an inhibition at 100 µM with Pseudomonas aeruginosa [2] of 90%. For the same compound, in the series on Pseudomonas aeruginosa [3], the outcome was inactive.

With `Cl.Nc1nc(CCCNS(=O)(=O)c2cccc(C(=O)O)c2)c[nH]1`, the “inhibition (INH)” value with Acinetobacter baumannii was found to be 11%. Besides, the IC50 result with Pseudomonas aeruginosa [1] was “Not Active”. Also, in the series with Pseudomonas aeruginosa [2], the inhibition at 100 µM worked out at 14%. Also, the result in the series with Pseudomonas aeruginosa [3] was inactive.

Regarding `Cl.Nc1nc(CCCNC(=O)NCc2ccccc2)c[nH]1`, the “inhibition (INH)” value with Acinetobacter baumannii was determined as 7%. Besides, the IC50 entry in the series with Pseudomonas aeruginosa [1] is given as “Not Active”. In the series with Pseudomonas aeruginosa [2], this compound displayed an inhibition at 100 µM of 45%. Also, in the series with Pseudomonas aeruginosa [3], the result was inactive.

As for `Cl.Nc1nc(CCCNS(=O)(=O)c2ccccc2F)c[nH]1`, the “inhibition (INH)” value in the series with Acinetobacter baumannii was determined as 11%. Besides, the IC50 result with Pseudomonas aeruginosa [1] is on record as “Not Active”. The compound further showed an inhibition at 100 µM with Pseudomonas aeruginosa [2] of 43%. Moreover, in the series on Pseudomonas aeruginosa [3], the outcome was inactive.

As for `CCCCCCc1cn(CCCc2c[nH]c(N)n2)nn1`, the Activity with Caenorhabditis elegans is > 1 mM.

For `Cl.Nc1nc(CCCNS(=O)(=O)c2cccc3cccnc23)c[nH]1`, in the series with Acinetobacter baumannii, the “inhibition (INH)” value came out at 17%. In addition, the IC50 entry in the series with Pseudomonas aeruginosa [1] was “Not Active”. For the same compound, the inhibition at 100 µM in the series with Pseudomonas aeruginosa [2] worked out at 50%. In addition, the outcome in the series on Pseudomonas aeruginosa [3] was inactive.

What is called inhibition is the percentage by which the read-out fell short of the control. Low readings indicate little suppression, high ones strong suppression. By pIC50 is commonly meant the IC50 on a negative log10 scale, so that one unit is a factor of ten.
